Activity calls are given as the source filed them. The rule behind the calls is not given here.
What was measured:
[1] = Substrate activity at Escherichia coli nitroreductase nfsA assessed as Kcat using NADPH as cofactor in Tris-Cl buffer at pH 7.5 by spectrophotometric method; type: ADME
[2] = target: T1, Oxygen-insensitive NAD(P)H nitroreductase (Escherichia coli K-12, UniProt P38489); assay: Substrate activity at Escherichia coli nitroreductase nfsB assessed as Kcat using NADH as cofactor in Tris-Cl buffer at pH 7.5 by spectrophotometric method; type: ADME
T1 sequence (P38489 whole entry): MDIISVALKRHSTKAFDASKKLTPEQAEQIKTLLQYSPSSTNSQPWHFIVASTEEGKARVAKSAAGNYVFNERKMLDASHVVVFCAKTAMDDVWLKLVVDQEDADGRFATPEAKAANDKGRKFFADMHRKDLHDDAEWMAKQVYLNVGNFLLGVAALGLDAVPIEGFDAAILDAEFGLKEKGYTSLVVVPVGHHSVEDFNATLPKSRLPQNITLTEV

nitroreductase nfsA = assay: Substrate activity at Escherichia coli nitroreductase nfsA assessed as Km using NADPH as cofactor in Tris-Cl buffer at pH 7.5 by spectrophotometry based Michaelis-Menten plot analysis; type: ADME; conditions: Escherichia coli nitroreductase nfsA enzyme
[3] = target: T1, Oxygen-insensitive NAD(P)H nitroreductase; assay: Substrate activity at Escherichia coli nitroreductase nfsB assessed as Km using NADH as cofactor in Tris-Cl buffer at pH 7.5 by spectrophotometric method based Michaelis-Menten plot analysis; type: ADME
[4] = Substrate activity at Escherichia coli nitroreductase nfsA assessed as ratio of Kcat/Km using NADPH as cofactor in Tris-Cl buffer at pH 7.5 by spectrophotometry based Michaelis-Menten plot analysis; type: ADME
[5] = target: T1, Oxygen-insensitive NAD(P)H nitroreductase; assay: Substrate activity at Escherichia coli nitroreductase nfsB assessed as ratio of Kcat/Km using NADH as cofactor in Tris-Cl buffer at pH 7.5 by spectrophotometric method based Michaelis-Menten plot analysis; type: ADME
[6] = target: T1, Oxygen-insensitive NAD(P)H nitroreductase; assay: Substrate activity at Escherichia coli nitroreductase nfsB assessed as ratio of Kcat/Km using NADH as cofactor in Tris-Cl buffer at pH 7.5 by spectrophotometric method based Michaelis-Menten plot analysis relative to CB1954/NfsB; type: ADME
[7] = Substrate activity at Escherichia coli nitroreductase nfsA assessed as ratio of Kcat/Km using NADPH as cofactor in Tris-Cl buffer at pH 7.5 by spectrophotometric method based Michaelis-Menten plot analysis relative to CB1954/NfsB
Hep 3B2 [8] = assay: Cytotoxicity against human Hep3B cells assessed as cell viability after 48 hrs by MTT assay; type: functional, cell-based
Outline: (§1)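 Hep3B hepatoma, PC-3 prostate cancer and HUVEC (healthy control) cells were exposed to nitro compounds at 150, 75, 38, 19 and 9 µM for 24 h and 48 h. Viability was read by MTT assay, and IC50 values were derived from the growth inhibition curves.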

PC-3 [9] = assay: Cytotoxicity against human PC3 cells assessed as cell viability after 48 hrs by MTT assay; type: functional, cell-based; outline: as §1
HUVEC [10] = assay: Cytotoxicity against human HUVEC cells assessed as cell viability after 24 hrs by MTT assay; type: cell-based; conditions: Homo sapiens, HUVEC; outline: as §1
HUVEC [11] = assay: Cytotoxicity against human HUVEC cells assessed as cell viability after 48 hrs by MTT assay; type: cell-based; conditions: Homo sapiens, HUVEC; outline: as §1
Putative nitroreductase [12] = target: T2, Putative nitroreductase (Staphylococcus saprophyticus subsp. saprophyticus (strain ATCC 15305 / DSM20229 / NCIMB 8711 / NCTC 7292 / S-41), UniProt Q4A0P1); assay: Substrate activity at Staphylococcus saprophyticus nitroreductase expressed in Escherichia coli BL21 (DE3) assessed as retention time by HPLC analysis; type: ADME
T2 sequence (Q4A0P1 whole entry): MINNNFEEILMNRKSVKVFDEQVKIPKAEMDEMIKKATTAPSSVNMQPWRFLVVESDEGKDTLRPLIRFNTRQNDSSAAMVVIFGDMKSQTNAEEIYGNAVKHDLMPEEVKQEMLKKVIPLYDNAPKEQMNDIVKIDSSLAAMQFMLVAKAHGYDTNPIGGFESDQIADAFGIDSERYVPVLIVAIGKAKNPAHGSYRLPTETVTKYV

Putative nitroreductase [13] = target: T2, Putative nitroreductase; assay: Substrate activity at Staphylococcus saprophyticus nitroreductase NtrB assessed as enzyme specific activity using NADH as cofactor in Tris-Cl buffer at pH 7.5 by HPLC analysis; type: ADME
Hep 3B2 [14] = assay: Cytotoxicity against human Hep3B cells assessed as cell viability at 9 to 150 uM after 24 hrs by MTT assay relative to control; type: functional; outline: as §1
PC-3 [15] = assay: Cytotoxicity against human PC3 cells assessed as cell viability at 9 to 150 uM after 24 hrs by MTT assay relative to control; type: functional; outline: as §1
[16] = target: T1, Oxygen-insensitive NAD(P)H nitroreductase; assay: Substrate activity at Escherichia coli nitroreductase nfsB assessed as Kcat upto 1 mM using NADH as cofactor in sodium phosphate buffer at pH 7.5 incubated for 5 mins by RP-HPLC; type: ADME; conditions: pH 7.5, 5 min
Putative nitroreductase [17] = target: T2, Putative nitroreductase; assay: Substrate activity at Staphylococcus saprophyticus nitroreductase NtrB assessed as Kcat using NADPH as cofactor in Tris-Cl buffer at pH 7.5 incubated for 30 mins by HPLC analysis; type: ADME; conditions: pH 7.5, 0.5 h
[18] = target: T1, Oxygen-insensitive NAD(P)H nitroreductase; assay: Substrate activity at Escherichia coli nitroreductase nfsB assessed as ratio of Kcat/Km upto 1 mM using NADH as cofactor in sodium phosphate buffer at pH 7.5 incubated for 5 mins by RP-HPLC; type: ADME; conditions: pH 7.5, 5 min
Putative nitroreductase [19] = target: T2, Putative nitroreductase; assay: Substrate activity at Staphylococcus saprophyticus nitroreductase NtrB assessed as ratio of Kcat/Km using NADPH as cofactor in Tris-Cl buffer at pH 7.5 incubated for 30 mins by HPLC analysis; type: ADME; conditions: pH 7.5, 0.5 h
[20] = target: T1, Oxygen-insensitive NAD(P)H nitroreductase; assay: Substrate activity at Escherichia coli nitroreductase nfsB assessed as ratio of Kcat/Km upto 1 mM using NADH as cofactor in sodium phosphate buffer at pH 7.5 incubated for 5 mins by RP-HPLC relative to CB1954/NfsB; type: ADME; conditions: pH 7.5, 5 min
Putative nitroreductase [21] = target: T2, Putative nitroreductase; assay: Substrate activity at Staphylococcus saprophyticus nitroreductase NtrB assessed as ratio of Kcat/Km using NADPH as cofactor in Tris-Cl buffer at pH 7.5 incubated for 30 mins by HPLC analysis relative to CB1954/NfsB; type: ADME; conditions: pH 7.5, 0.5 h
Putative nitroreductase [22] = target: T2, Putative nitroreductase; assay: Binding affinity to Staphylococcus saprophyticus nitroreductase NtrB
Putative nitroreductase [23] = target: T2, Putative nitroreductase; assay: Substrate activity at Staphylococcus saprophyticus nitroreductase NtrB assessed as Kcat/Km using NADPH as cofactor in Tris-Cl buffer at pH 7.5 by HPLC analysis relative to CB1954/NfsB; type: ADME
PC-3 [24] = assay: Cytotoxicity against human PC3 cells […] Staphylococcus saprophyticus nitroreductase NtrB assessed as reduction in cell viability in presence of NADH as cofactor after 48 hrs by SRB assay; type: functional, cell-based; conditions: PC-3, 48 h
Outline: (§2)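 Compounds were reduced outside the cells by purified His-tag (Ni column) Ssap-NtrB. The reaction mix held 600 µM NADH and compound (150, 39, 9 µM, or 180, 18, 1.8 nM) and was applied to PC-3 cells. Controls were compound alone in 25 mM Tris/HCl pH 7.5, and enzyme alone at 31 µg/mL. After 48 h, SRB absorbance was read at 492 nm and converted to % viability.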

Hep 3B2 [25] = assay: Cytotoxicity against human Hep3B cells assessed as cell viability at 9 to 150 uM after 48 hrs by MTT assay relative to control; type: functional; outline: as §1
PC-3 [26] = assay: Cytotoxicity against human PC3 cells assessed as cell viability at 9 to 150 uM after 48 hrs by MTT assay relative to control; type: functional; outline: as §1
[27] = Cytotoxicity against human HUVEC cells assessed as cell viability at 9 to 150 uM after 24 hrs by MTT assay relative to control; type: cell-based; conditions: read-out: Activity; outline: as §1
[28] = Cytotoxicity against human HUVEC cells assessed as cell viability at 9 to 150 uM after 48 hrs by MTT assay relative to control; type: cell-based; conditions: read-out: Activity; outline: as §1
PC-3 [29] = assay: Cytotoxicity against human PC3 cells assessed as reduction in cell viability after 48 hrs by SRB assay; type: functional, cell-based; outline: as §2

SMILES: CS(=O)(=O)OCCN(CCBr)c1c(C(=O)NCCO)cc([N+](=O)[O-])cc1[N+](=O)[O-]
- Kcat [1]: 12 s⁻¹
- Kcat [2]: 60 s⁻¹
- Km (nitroreductase nfsA): 100 µM
- Km [3]: 4500 µM
- Kcat/Km [4]: 120000 M⁻¹ s⁻¹
- Kcat/Km [5]: 13000 M⁻¹ s⁻¹
- fold change (FC) [6]: 2.32
- fold change (FC) [7]: 21.43

SMILES: O=[N+]([O-])c1cc([N+](=O)[O-])c(Nc2ccc(O)cc2)cc1Nc1ccc(O)cc1
- IC50 (Hep 3B2 [8]): 14.5 µM
- IC50 (PC-3 [9]): Not Active
- IC50 (HUVEC [10]): 66.7 µM
- IC50 (HUVEC [11]): 150 µM
- Retention_time (Putative nitroreductase [12]): 21.2 min
- Activity (Putative nitroreductase [13]): 1.61 U/mg
- Activity (Hep 3B2 [14]): 51 - 80%
- Activity (PC-3 [15]): >80%

SMILES: NC(=O)c1cc(N(CCCl)CCCl)c([N+](=O)[O-])cc1[N+](=O)[O-]
- Kcat [16]: 26.4 s⁻¹
- Kcat (Putative nitroreductase [17]): 0.8 s⁻¹
- Kcat/Km [18]: 10560 M⁻¹ s⁻¹
- Kcat/Km (Putative nitroreductase [19]): 9350 M⁻¹ s⁻¹
- fold change (FC) [20]: 1.89
- fold change (FC) (Putative nitroreductase [21]): 1.67
- Ki (Putative nitroreductase [22]): 7.28 µM

SMILES: O=[N+]([O-])c1ccc(Nc2ccc3ccccc3c2)c([N+](=O)[O-])c1
- Retention_time (Putative nitroreductase [12]): 20.13 min
- fold change (FC) (Putative nitroreductase [23]): 1.48
- IC50 (PC-3 [24]): 5.07 µM
- Activity (Hep 3B2 [14]): 51 - 80%
- Activity (Hep 3B2 [25]): 51 - 80%
- Activity (PC-3 [15]): 51 - 80%
- Activity (PC-3 [26]): >80%
- viability at 24 h, up to 150 µM [27]: > 80%
- viability at 48 h, up to 150 µM [28]: > 80%
- Activity (PC-3 [29]): inactive
